Among the data in ChEMBL document CHEMBL4359877, “Identification of benzothiazinones containing an oxime functional moiety as new anti-tuberculosis agents” (Eur J Med Chem, 2019) are MIC90 values, retold here.

The term MIC90 denotes the lowest concentration that inhibits either 90% of growth or 90% of the strains tested, depending on the study.

Structures are written as SMILES. Values after ≈ are worked out from the molar mass of the structure shown.

For experiment [1], the system named is Mycobacterium tuberculosis. Put plainly: Antimycobacterial activity against multidrug-resistant Mycobacterium tuberculosis isolate 16833 assessed as reduction in bacterial cell growth incubated for 7 days by microplate alamar blue assay. It counts as functional. The note with it: isolate 16833, 168 h. In short, it runs like this:
(§1)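 MABA: H37Rv or clinical MDR isolates (resistant to INH and RFP, Beijing Chest Hospital patients) grown to late log phase in 7H9 with glycerol, Tween 80 and ADC, washed, filtered and frozen. Two-fold compound dilutions with 2 × 10⁵ CFU per well, 37 °C; Alamar blue plus Tween 80 added on day 7, fluorescence (ex 530/em 590) read after 16–24 h. MIC = lowest concentration giving ≥90% fluorescence reduction versus mean of bacterium-only controls; RIF and INH as positive controls.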
For orientation: Alamar Blue is a resazurin reagent that responds to reducing activity.

The test system of experiment [2] is Mycobacterium tuberculosis. Put plainly: Antimycobacterial activity against multidrug-resistant Mycobacterium tuberculosis isolate 16995 assessed as reduction in bacterial cell growth incubated for 7 days by microplate alamar blue assay. The settings on record: isolate 16995, 168 h. Format: functional. In short, it runs like this:
as §1

For `CON=C1CCC(CN2CCN(c3nc(=O)c4cc(C(F)(F)F)cc([N+](=O)[O-])c4s3)[C@@H](C)C2)CC1` (some centres undefined), the MIC90 in experiment [1] and in experiment [2] was less than 0.016 µg/mL each time.

For the molecule `NNC(=O)c1ccncc1` [ISONIAZID], the MIC90 in experiment [1] and in experiment [2] was more than 40 µg/mL each time.

On to `CON=C1CCC(CN2C(C)CN(c3nc(=O)c4cc(C(F)(F)F)cc([N+](=O)[O-])c4s3)CC2C)CC1` (centres undefined), for which the MIC90 in experiment [1] and in experiment [2] was less than 0.016 µg/mL in each case.

Take `C/C(CCN1CCN(c2nc(=O)c3cc(C(F)(F)F)cc([N+](=O)[O-])c3s2)CC1)=N\OCc1ccccc1`: the MIC90 in experiment [1] and in experiment [2] was less than 0.016 µg/mL in each case.

`O=c1nc(N2CCN(CC3CCCCC3)CC2)sc2c([N+](=O)[O-])cc(C(F)(F)F)cc12` [MACOZINONE]: the MIC90 in experiment [1] and in experiment [2] was less than 0.016 µg/mL each time.

`CON=C1CCC(CN2CCN(c3nc(=O)c4cc(C(F)(F)F)cc([N+](=O)[O-])c4s3)CC2C)CC1` (centres undefined): the MIC90 in experiment [1] and in experiment [2] was less than 0.016 µg/mL throughout.

Regarding `CON=C1CCC(CN2CCN(c3nc(=O)c4cc(C(F)(F)F)cc([N+](=O)[O-])c4s3)C[C@H]2C)CC1` (some centres undefined), the MIC90 in experiment [1] and in experiment [2] was less than 0.016 µg/mL throughout.

`CCON=C1CC(CN2CCN(c3nc(=O)c4cc(C(F)(F)F)cc([N+](=O)[O-])c4s3)CC2)C1` (centres undefined): the MIC90 in experiment [1] and in experiment [2] was less than 0.016 µg/mL throughout.

On to `CCON=C1CCC(CN2CCN(c3nc(=O)c4cc(C(F)(F)F)cc([N+](=O)[O-])c4s3)CC2C)CC1` (centres undefined), for which the MIC90 in experiment [1] and in experiment [2] was less than 0.016 µg/mL throughout.

With `CCON=C1CCC(CN2CCN(c3nc(=O)c4cc(C(F)(F)F)cc([N+](=O)[O-])c4s3)C[C@@H]2C)CC1` (some centres undefined), the MIC90 in experiment [1] and in experiment [2] was less than 0.016 µg/mL in each case.

In the case of `CON=C1CCC(CN2CCN(c3nc(=O)c4cc(C(F)(F)F)cc([N+](=O)[O-])c4s3)C[C@@H]2C)CC1` (some centres undefined), the MIC90 in experiment [1] and in experiment [2] was less than 0.016 µg/mL in each case.

As to `CO/N=C(\C)CCN1CCN(c2nc(=O)c3cc(C(F)(F)F)cc([N+](=O)[O-])c3s2)CC1`, the MIC90 is 0.017 µg/mL (≈ 0.037 µM) in experiment [1] and less than 0.016 µg/mL in experiment [2].

With `CON=C1CCC(CN2CCN(c3nc(=O)c4cc(C(F)(F)F)cc([N+](=O)[O-])c4s3)CC2)CC1` (centres undefined), the MIC90 in experiment [1] and in experiment [2] was less than 0.016 µg/mL each time.

With `CCON=C1CCC(CN2CCN(c3nc(=O)c4cc(C(F)(F)F)cc([N+](=O)[O-])c4s3)CC2)CC1` (centres undefined), the MIC90 in experiment [1] and in experiment [2] was less than 0.016 µg/mL each time.

In the case of `CCO/N=C(\C)CN1CCN(c2nc(=O)c3cc(C(F)(F)F)cc([N+](=O)[O-])c3s2)CC1`, the MIC90 in experiment [1] is less than 0.016 µg/mL; in experiment [2], 0.01 µg/mL (≈ 0.0218 µM).

Consider `CCON=C1CCC(CN2CCN(c3nc(=O)c4cc(C(F)(F)F)cc([N+](=O)[O-])c4s3)[C@@H](C)C2)CC1` (some centres undefined), for which the MIC90 in experiment [1] and in experiment [2] was less than 0.016 µg/mL throughout.

Regarding `CO[C@H]1/C=C/O[C@@]2(C)Oc3c(C)c(O)c4c(O)c(c(/C=N/N5CCN(C)CC5)c(O)c4c3C2=O)NC(=O)/C(C)=C\C=C\[C@H](C)[C@H](O)[C@@H](C)[C@@H](O)[C@@H](C)[C@H](OC(C)=O)[C@@H]1C` [RIFAMPIN], the MIC90 in experiment [1] and in experiment [2] was more than 40 µg/mL in each case.

On to `CCO/N=C(\C)CCN1CCN(c2nc(=O)c3cc(C(F)(F)F)cc([N+](=O)[O-])c3s2)CC1`, for which the MIC90 in experiment [1] and in experiment [2] was less than 0.016 µg/mL throughout.

Turning to `CCON=C1CCC(CN2CCN(c3nc(=O)c4cc(C(F)(F)F)cc([N+](=O)[O-])c4s3)[C@H](C)C2)CC1` (some centres undefined), the MIC90 in experiment [1] and in experiment [2] was less than 0.016 µg/mL in each case.

With `C/C(CN1CCN(c2nc(=O)c3cc(C(F)(F)F)cc([N+](=O)[O-])c3s2)CC1)=N\OCc1ccccc1`, the values for the MIC90 in experiment [1] and in experiment [2] were less than 0.016 µg/mL and 0.01 µg/mL (≈ 0.0192 µM), respectively.

For `CCON=C1CCC(CN2C(C)CN(c3nc(=O)c4cc(C(F)(F)F)cc([N+](=O)[O-])c4s3)CC2C)CC1` (centres undefined), the MIC90 in experiment [1] and in experiment [2] was less than 0.016 µg/mL in each case.

As to `CCON=C1CCC(CN2CCN(c3nc(=O)c4cc(C(F)(F)F)cc([N+](=O)[O-])c4s3)C[C@H]2C)CC1` (some centres undefined), the MIC90 in experiment [1] and in experiment [2] was less than 0.016 µg/mL in each case.
